From ChEMBL document CHEMBL4145447, “4-arylamidobenzyl substituted 5-bromomethylene-2(5H)-furanones for chronic bacterial infection” (Eur J Med Chem, 2018)
Activity calls are given as the source filed them. The rule behind the calls is not given here.

Assays:
RAW264.7 [1] = assay: Anti-inflammatory activity in mouse RAW264.7 cells assessed as inhibition of LPS-induced IL-6 production by measuring IL-6 level at 10 uM preincubated for 2 hrs followed by LPS stimulation and measured after 24 hrs by ELISA (reference value: 407.6 +/- 16.7 pg/ml)
[2] = biological target: T1, Peroxisome proliferator-activated receptor gamma (Mus musculus) (UniProt P37238); assay: Agonist activity at PPARgamma in mouse RAW264.7 cells assessed as inhibition of LPS-induced ERk1/2 phosphorylation at Thr202/Tyr204 residues at 10 uM preincubated for 1 hr followed by LPS stimulation and measured after 4 hrs by Western blot analysis; assay type: cell-based
T1 sequence (whole entry): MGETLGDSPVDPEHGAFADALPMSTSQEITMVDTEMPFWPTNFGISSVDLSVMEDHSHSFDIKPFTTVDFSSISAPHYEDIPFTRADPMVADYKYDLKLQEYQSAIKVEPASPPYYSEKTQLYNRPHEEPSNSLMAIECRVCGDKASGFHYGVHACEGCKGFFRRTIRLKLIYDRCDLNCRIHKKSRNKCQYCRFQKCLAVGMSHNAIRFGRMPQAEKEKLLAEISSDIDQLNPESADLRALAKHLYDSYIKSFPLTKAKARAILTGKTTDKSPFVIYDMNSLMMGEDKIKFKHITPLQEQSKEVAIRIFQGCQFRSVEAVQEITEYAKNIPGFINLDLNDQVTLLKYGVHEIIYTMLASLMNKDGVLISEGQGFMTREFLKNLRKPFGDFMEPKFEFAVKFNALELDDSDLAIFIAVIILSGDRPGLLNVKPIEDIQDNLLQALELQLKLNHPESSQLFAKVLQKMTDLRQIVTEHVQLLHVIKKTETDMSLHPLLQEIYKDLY
Outline: (§1)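 Western blot: RAW264.7 cells (2 × 10^6/well) pretreated 1 h with compound (10 µM), antagonist GW9662 (5 µM) where stated, then LPS 500 ng/mL for 4 h. Lysis on ice with PMSF, BCA-normalised protein on SDS gels, PVDF transfer, milk block, phospho- and total-protein primary antibodies, HRP secondary, ECL detection. Densitometry normalised to internal control; n = 3.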

RAW264.7 [3] = assay: Anti-inflammatory activity in mouse RAW264.7 cells assessed as inhibition of LPS-induced IL-6 production by measuring […] level at 10 uM preincubated for 2 hrs followed by LPS stimulation and measured after 12 hrs by ELISA (reference value: 175.2 +/- 10.2 pg/ml); assay type: functional
RAW264.7 [4] = assay: Anti-inflammatory activity in mouse RAW264.7 cells assessed as inhibition of LPS-induced IL-6 production by measuring […] level at 10 uM preincubated for 2 hrs followed by LPS stimulation and measured after 6 hrs by ELISA (reference value: 94.6 +/- 5.9 pg/ml); assay type: functional
[5] = Cytotoxicity against mouse RAW264.7 cells assessed as cell viability at 10 uM after 48 hrs by MTT assay relative to control; assay type: cell-based; settings: read-out: Activity
Outline: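 MTT viability: RAW264.7 cells (4 × 10^4/well) in DMEM + 10% FBS exposed to compounds diluted in DMEM for 48 h. MTT 0.5 mg/mL added for 4 h in the dark, formazan dissolved in DMSO, read at 570 nm. Viability = treated/medium-only control × 100; three independent experiments.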

RAW264.7 [6] = assay: Anti-inflammatory activity in mouse RAW264.7 cells assessed as inhibition of LPS-induced TNF-alpha production by measuring TNF-alpha level at 10 uM preincubated for 2 hrs followed by LPS stimulation and measured after 6 hrs by ELISA (reference value: 11922 +/- 628.4 pg/ml); assay type: functional
[7] = biological target: T1, Peroxisome proliferator-activated receptor gamma (Mus musculus); assay: Agonist activity at PPARgamma in mouse RAW264.7 cells assessed as inhibition of LPS-induced MAPK p38 phosphorylation at Thr180/Tyr182 residues at 10 uM preincubated for 1 hr followed by LPS stimulation and measured after 4 hrs by Western blot analysis; assay type: cell-based
Outline: as §1

[8] = biological target: T1, Peroxisome proliferator-activated receptor gamma (Mus musculus); assay: Agonist activity at PPARgamma in mouse RAW264.7 cells assessed as inhibition of LPS-induced NF-kB p65 phosphorylation at 10 uM preincubated for 1 hr followed by LPS stimulation and measured after 4 hrs in presence of PPARgamma antagonist GW9662 by Western blot analysis; assay type: cell-based
Outline: as §1

[9] = system: Pseudomonas aeruginosa PAO1; assay: Inhibition of Pseudomonas aeruginosa PAO1 GFP-fused quorum sensing rhlA at 10 uM measured every 15 mins up to 12 hrs by GFP reporter gene assay relative to control
Outline: (§2)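 GFP reporter strains of P. aeruginosa PAO1 (lasB-, rhlA- or pqsA-promoter fused to unstable gfp(ASV)) grown overnight in LB at 37 °C, 200 rpm, 18 h, then diluted 1:100. Culture mixed 1:1 with compound diluted in LB from 10 mM DMSO stock (0.1% DMSO final). Fluorescence (ex 485/em 528 nm) read every 15 min at 37 °C for ≥12 h.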

[10] = biological target: T1, Peroxisome proliferator-activated receptor gamma (Mus musculus); assay: Agonist activity at PPARgamma in mouse RAW264.7 cells assessed as inhibition of LPS-induced MAPK p38 phosphorylation at Thr180/Tyr182 residues at 10 uM preincubated for 1 hr followed by LPS stimulation and measured after 4 hrs in presence of PPARgamma antagonist GW9662 by Western blot analysis; assay type: cell-based
Outline: as §1

[11] = biological target: T2, Anthranilate--CoA ligase (Pseudomonas aeruginosa (strain ATCC 15692 / DSM 22644 / CIP 104116 /JCM 14847 / LMG 12228 / 1C / PRS 101 / PAO1)) (UniProt Q9I4X3); assay: Inhibition of Pseudomonas aeruginosa PAO1 GFP-fused quorum sensing pqsA at 10 uM measured every 15 mins up to 12 hrs by GFP reporter gene assay relative to control
T2 sequence (whole entry): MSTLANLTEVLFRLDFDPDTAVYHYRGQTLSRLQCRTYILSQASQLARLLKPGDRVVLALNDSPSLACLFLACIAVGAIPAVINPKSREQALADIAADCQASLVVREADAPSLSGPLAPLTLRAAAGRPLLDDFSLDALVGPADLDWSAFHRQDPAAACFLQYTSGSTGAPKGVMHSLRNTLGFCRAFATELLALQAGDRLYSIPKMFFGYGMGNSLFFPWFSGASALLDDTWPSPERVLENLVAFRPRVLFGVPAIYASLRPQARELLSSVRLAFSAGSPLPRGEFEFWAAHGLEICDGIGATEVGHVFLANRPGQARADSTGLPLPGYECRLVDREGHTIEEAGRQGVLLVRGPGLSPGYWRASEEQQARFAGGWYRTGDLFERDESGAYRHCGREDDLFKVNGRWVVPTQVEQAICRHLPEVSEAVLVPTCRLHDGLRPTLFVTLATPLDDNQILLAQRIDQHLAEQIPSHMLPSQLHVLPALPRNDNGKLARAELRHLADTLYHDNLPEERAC
Outline: as §2

RAW264.7 [12] = assay: Anti-inflammatory activity in mouse RAW264.7 cells assessed as inhibition of LPS-induced TNF-alpha production by measuring TNF-alpha level at 10 uM preincubated for 2 hrs followed by LPS stimulation and measured after 12 hrs by ELISA (reference value: 21561.3 +/- 857 pg/ml); assay type: functional

| Compound | Activity (RAW264.7 [1]) [pg/mL] | inhibition [2] | Activity (RAW264.7 [3]) [pg/mL] | Activity (RAW264.7 [4]) [pg/mL] | viability at 48 h, 10 µM [5] [%] | Activity (RAW264.7 [6]) [pg/mL] | inhibition [7] | inhibition [8] | inhibition [9] [%] | inhibition [10] | inhibition [11] [%] | Activity (RAW264.7 [12]) [pg/mL] |
| --- | --- | --- | --- | --- | --- | --- | --- | --- | --- | --- | --- | --- |
| O=C(Cc1ccc(F)cc1)Nc1ccc(CC2=CC(=O)OC2=CBr)cc1 | 145.2 | Active | 66.3 | 17 | 97 | 7524.7 | Active | inactive | 14.7 | inactive | 50.3 | 13362.7 |
| O=C(C=Cc1ccccc1)Nc1ccc(CC2=CC(=O)O/C2=C/Br)cc1 | 158.2 | Active | 75.3 | 19.6 | 104 | 7750 | Active | inactive | 12 | inactive | 23.1 | 15037.3 |
